Experimental data reported in ChEMBL document CHEMBL5329165, “Design, synthesis and biological evaluation of phenanthridine amide and 1,2,3-triazole analogues against Mycobacterium tuberculosis” (RSC Med Chem, 2023).
In brackets after ≈: the same amount, converted by molar mass.

How the values were obtained:
[1] = Cytotoxicity against human HepG2 cells assessed as reduction in cell viability by alamar blue assay; format: toxicity, cell-based
Method in brief: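 HepG2 cells grown in Glutamax DMEM with 10% (v/v) FBS and antibiotics, seeded in 96-well plates at 37°C, 5% CO₂. Viability measured by Alamar Blue staining per manufacturer's protocol; CC₅₀ derived.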

[2] = system: Mycobacterium tuberculosis; assay: Antimycobacterial activity against non-replicating Mycobacterium tuberculosis H37Rv ATCC 27294 incubated for 10 days under anaerobic condition followed by treatment under aerobic condition and measured on day 11 by luminescence based low oxygen recovery assay; format: functional; settings: H37Rv ATCC 27294, 264 h, time 11 day
Method in brief: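 Low-oxygen recovery assay with H37Rv carrying autoluminescent LuxABCDE plasmid, adapted to low oxygen. Cells in 7H12 broth, sonicated 15 s, inoculum 5 x 10⁵ to 2 x 10⁶ CFU/mL, with twofold compound dilutions. Anaerobic (<0.16% O₂; 10% H₂, 5% CO₂, N₂) at 37°C for 10 days, then 28 h aerobic recovery (5% CO₂ air). Luminescence read day 11; MIC at 90% signal reduction versus untreated controls.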

[3] = system: Mycobacterium tuberculosis; assay: Antimycobacterial activity against replicating Mycobacterium tuberculosis H37Rv ATCC 27294 incubated for 7 days by microplate alamar blue assay; format: functional; settings: H37Rv ATCC 27294, 168 h, time 7 day
Method in brief: (§1)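 H37Rv (ATCC 27294) in 7H12 broth (7H9 with casitone, BSA, catalase, palmitic acid). Compounds from DMSO in twofold serial dilution; final inoculum 3 to 5 X10⁵ cells/mL; 7 days at 37°C. Resazurin plus Tween 80 added, 18–24 h more at 37°C. Fluorescence read at 530 nm excitation/590 nm emission. MIC is the lowest concentration giving 90% fluorescence reduction versus untreated bacteria.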

[4] = system: Mycobacterium tuberculosis; assay: Antibacterial activity against Mycobacterium tuberculosis H37Rv incubated for 7 days by alamar blue reagent based fluorescence plate reader analysis; format: functional; settings: 168 h, time 7 day; method in brief: as §1
[5] = system: Mycobacterium tuberculosis; assay: Antimycobacterial activity against Mycobacterium tuberculosis H37Ra by microplate alamar blue assay; format: functional
[6] = system: Mycobacterium tuberculosis; assay: Antibacterial activity against Mycobacterium tuberculosis H37Rv ATCC 27294 by microplate alamar blue assay; format: functional; method in brief: as §1
[7] = system: Mycobacterium tuberculosis; assay: Antibacterial activity against Mycobacterium tuberculosis H37Rv; format: functional; method in brief: as §1

| Compound | CC50 [1] [µM] | MIC [2] [µM] | MIC [3] [µM] | also measured |
| --- | --- | --- | --- | --- |
| Nc1ccc(C(=O)Nc2nc3ccccc3c3ccccc23)cc1 | 32.1 | 85.8 (≈ 26.9 µg/mL) | 78.3 (≈ 24.5 µg/mL) |  |
| Cc1ccc2nc(C)c(C(=O)NCCCC3CCCCC3)n2c1 |  |  |  | MIC [4]: 0.1 µM (≈ 0.0313 µg/mL) |
| CCCCCC(=O)Nc1nc2ccccc2c2ccccc12 | 79.5 | 79.8 (≈ 23.3 µg/mL) | > 342 |  |
| Cc1nc2c3ccccc3c3ccccc3n2c1C(=O)NCc1cn(-c2ccc(Cl)c(Cl)c2[N+](=O)[O-])nn1 |  | > 183 | > 183 |  |
| COc1nc2ccc(Br)cc2cc1[C@@H](c1ccccc1)[C@@](O)(CCN(C)C)c1cccc2ccccc12 [BEDAQUILINE] |  | 0.216 (≈ 0.12 µg/mL) | 0.054 (≈ 0.03 µg/mL) |  |
| Nc1cccc(C(=O)Nc2nc3ccccc3c3ccccc23)c1 | 56.9 | 151 (≈ 47.2 µg/mL) | 150 (≈ 46.9 µg/mL) |  |
| O=C(/C=C/c1ccccc1)Nc1nc2ccccc2c2ccccc12 |  | > 308 | > 308 |  |
| Cc1ccc(-n2cc(CNC(=O)c3c(C)nc4c5ccccc5c5ccccc5n34)nn2)cc1C |  | 78.8 (≈ 36.3 µg/mL) | 41.5 (≈ 19.1 µg/mL) |  |
| O=C(Cc1ccc(Br)cc1)Nc1nc2ccccc2c2ccccc12 | > 50 | > 256 | > 256 |  |
| O=C(Cc1c[nH]c2ccccc12)Nc1nc2ccccc2c2ccccc12 | 32.1 | 69 (≈ 24.2 µg/mL) | 125 (≈ 44.1 µg/mL) |  |
| CO[C@H]1/C=C/O[C@@]2(C)Oc3c(C)c(O)c4c(O)c(c(/C=N/N5CCN(C)CC5)c(O)c4c3C2=O)NC(=O)/C(C)=C\C=C\[C@H](C)[C@H](O)[C@@H](C)[C@@H](O)[C@@H](C)[C@H](OC(C)=O)[C@@H]1C [RIFAMPIN] |  | 0.145 (≈ 0.119 µg/mL) | 0.073 (≈ 0.0601 µg/mL) |  |
| CCCCCCCC(=O)Nc1nc2ccccc2c2ccccc12 | > 50 | 300 (≈ 96.2 µg/mL) | > 312 |  |
| Cc1nc2c3ccccc3c3ccccc3n2c1C(=O)NCc1cn(-c2ccccc2Cl)nn1 |  | > 214 | > 214 |  |
| C#CCCC(=O)Nc1nc2ccccc2c2ccccc12 | 22.6 | > 365 | > 365 |  |
| COc1ccc(-n2cc(CNC(=O)c3c(C)nc4c5ccccc5c5ccccc5n34)nn2)c([N+](=O)[O-])c1 |  | 106 (≈ 53.6 µg/mL) | 94 (≈ 47.7 µg/mL) |  |
| Cc1nc2c3ccccc3c3ccccc3n2c1C(=O)NCc1cn(-c2ccc(C(F)(F)F)cc2)nn1 | 84.4 | 93 (≈ 46.5 µg/mL) | > 200 |  |
| O=C(CCCc1c[nH]c2ccccc12)Nc1nc2ccccc2c2ccccc12 | 30 | 218 (≈ 82.8 µg/mL) | 70.6 (≈ 26.8 µg/mL) |  |

| Compound | CC50 [1] [µM] | MIC [2] [µM] | MIC [3] [µM] | also measured |
| --- | --- | --- | --- | --- |
| CCc1ccc(-n2cc(CNC(=O)c3c(C)nc4c5ccccc5c5ccccc5n34)nn2)cc1 |  | > 217 | > 217 |  |
| O=C(Nc1ccc(Cl)cn1)c1cccc(C(F)(F)F)c1 |  |  |  | MIC [5]: 109 µM (≈ 32.7 µg/mL) |
| O=C(Cc1ccccc1)Nc1nc2ccccc2c2ccccc12 | > 50 | 267 (≈ 83.5 µg/mL) | 294 (≈ 91.8 µg/mL) |  |
| O=C(NCc1ccc(N2CCC(Cl)CC2)cc1)c1cc([N+](=O)[O-])cc([N+](=O)[O-])c1 |  |  |  | MIC [6]: 0.038 µM (≈ 0.0159 µg/mL) |
| C#CCNC(=O)c1c(C)nc2c3ccccc3c3ccccc3n12 |  | > 319 | > 319 |  |
| Nc1nc2ccccc2c2ccccc12 | 30.5 | 62.1 (≈ 12.1 µg/mL) | 61.3 (≈ 11.9 µg/mL) |  |
| O=C(Nc1nc2ccccc2c2ccccc12)c1cnccn1 | 53 | > 333 | > 333 |  |
| NNC(=O)c1ccncc1 [ISONIAZID] |  | 560 (≈ 76.8 µg/mL) | 2.62 (≈ 0.36 µg/mL) |  |
| Cc1cc(C)cc(-n2cc(CNC(=O)c3c(C)nc4c5ccccc5c5ccccc5n34)nn2)c1 | 90.7 | 208 (≈ 95.9 µg/mL) | > 217 |  |
| CCc1nc2ccc(C)cn2c1C(=O)NCCOc1ccc(N2CCC(=NOC)CC2)cc1 |  |  |  | MIC [6]: < 0.035 µM |
| O=C(Nc1nc2ccccc2c2ccccc12)c1ccccc1I |  | > 236 | > 236 |  |
| O=C(Nc1nc2ccccc2c2ccccc12)c1cccc(Cl)c1 |  | > 300 | > 300 |  |
| Cc1nc2c3ccccc3c3ccccc3n2c1C(=O)NCc1cn(-c2cccc(C(F)(F)F)c2)nn1 | 82.3 | 89.5 (≈ 44.8 µg/mL) | 184 (≈ 92 µg/mL) |  |
| N#Cc1ccc(Cn2cc(CNC(=O)c3cn4ccccc4n3)nn2)cc1 |  |  |  | MIC [7]: 1560 µM (≈ 558 µg/mL) |
| Cc1nc2c3ccccc3c3ccccc3n2c1C(=O)NCc1cn(-c2ccc([N+](=O)[O-])cc2Br)nn1 |  | 180 (≈ 100 µg/mL) | 180 (≈ 100 µg/mL) |  |
| Cc1nc2c3ccccc3c3ccccc3n2c1C(=O)NCc1cn(-c2cccc([N+](=O)[O-])c2)nn1 | 71.9 | 87.4 (≈ 41.7 µg/mL) | 84.3 (≈ 40.2 µg/mL) |  |
